The half-life is the time needed for the level to fall by half in the phase considered. Low values mean rapid decline, high ones slow decline. Usually bioavailability stands for dose-corrected exposure relative to a reference, in per cent. A lower bioavailability goes with poor availability. The term logD denotes lipophilicity at a set pH, counting ionised and neutral species. Lower therefore signals lower lipophilicity. The term Ki denotes the equilibrium dissociation constant of an inhibitor or competing ligand from its target. Higher therefore signals a looser hold on the target. The term Cmax denotes the maximum level reached in the sampled fluid or tissue. In general, Tmax refers to the time from dosing to the highest level.

We go through two compounds from ChEMBL document CHEMBL1136055, “3-Heteroaryl-2-pyridones: benzodiazepine site ligands with functional delectivity for alpha 2/alpha 3-subtypes of human GABA(A) receptor-ion channels” (J Med Chem, 2002).

Data set [1] is described as follows: Clp at a dose of 1.5 mg/kg. Format: ADME, organism-based. Details: dose 1.5 mg/kg. As to conditions: in vivo.
Data set [2] is described as follows: Half life at a dose of 1.5 mg/kg. The following applies: in vivo. Details: dose 1.5 mg/kg. Type of data set: ADME, organism-based.
A short description of data set [3]: Oral bioavailability at a dose of 1.5 mg/kg. Type of data set: ADME, organism-based. As to conditions: eutheria, in vivo.
Data set [4] is described as follows: Vdss at a dose of 1.5 mg/kg. Format: ADME, organism-based. Details: dose 1.5 mg/kg. As to conditions: in vivo, read-out: Vdss.
A short description of data set [5]: Log D was evaluated. Format: physicochemical. The following applies: octanol/water.
The target of data set [6] is T1, GABA-A receptor; alpha-2/beta-3/gamma-2 (Homo sapiens, UniProt P18507+P28472+P47869).
T1 sequence (P18507 whole entry): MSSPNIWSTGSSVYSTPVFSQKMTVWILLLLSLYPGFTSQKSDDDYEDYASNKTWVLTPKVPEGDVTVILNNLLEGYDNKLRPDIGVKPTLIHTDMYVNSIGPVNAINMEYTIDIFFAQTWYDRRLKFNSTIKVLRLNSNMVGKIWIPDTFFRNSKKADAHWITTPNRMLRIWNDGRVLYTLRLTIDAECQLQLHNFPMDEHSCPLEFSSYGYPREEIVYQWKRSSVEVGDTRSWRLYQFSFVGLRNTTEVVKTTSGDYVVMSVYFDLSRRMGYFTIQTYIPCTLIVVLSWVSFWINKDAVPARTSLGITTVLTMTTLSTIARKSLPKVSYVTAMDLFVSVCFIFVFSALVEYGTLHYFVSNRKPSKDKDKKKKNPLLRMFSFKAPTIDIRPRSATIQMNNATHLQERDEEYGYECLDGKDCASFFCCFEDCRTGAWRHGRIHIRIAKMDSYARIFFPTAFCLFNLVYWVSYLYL
T1 sequence (P28472 whole entry): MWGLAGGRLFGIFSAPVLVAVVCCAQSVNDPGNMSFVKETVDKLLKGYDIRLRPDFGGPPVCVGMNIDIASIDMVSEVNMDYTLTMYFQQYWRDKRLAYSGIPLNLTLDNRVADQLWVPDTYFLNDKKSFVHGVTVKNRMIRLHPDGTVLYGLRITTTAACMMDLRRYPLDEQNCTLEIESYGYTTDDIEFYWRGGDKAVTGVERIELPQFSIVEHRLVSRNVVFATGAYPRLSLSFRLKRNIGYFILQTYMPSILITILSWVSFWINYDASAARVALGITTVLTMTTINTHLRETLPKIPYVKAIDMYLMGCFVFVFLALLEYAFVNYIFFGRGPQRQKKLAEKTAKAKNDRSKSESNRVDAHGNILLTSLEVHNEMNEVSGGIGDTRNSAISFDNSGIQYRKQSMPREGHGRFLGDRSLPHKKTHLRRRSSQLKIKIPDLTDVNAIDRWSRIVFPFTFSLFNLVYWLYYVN
T1 sequence (P47869 whole entry): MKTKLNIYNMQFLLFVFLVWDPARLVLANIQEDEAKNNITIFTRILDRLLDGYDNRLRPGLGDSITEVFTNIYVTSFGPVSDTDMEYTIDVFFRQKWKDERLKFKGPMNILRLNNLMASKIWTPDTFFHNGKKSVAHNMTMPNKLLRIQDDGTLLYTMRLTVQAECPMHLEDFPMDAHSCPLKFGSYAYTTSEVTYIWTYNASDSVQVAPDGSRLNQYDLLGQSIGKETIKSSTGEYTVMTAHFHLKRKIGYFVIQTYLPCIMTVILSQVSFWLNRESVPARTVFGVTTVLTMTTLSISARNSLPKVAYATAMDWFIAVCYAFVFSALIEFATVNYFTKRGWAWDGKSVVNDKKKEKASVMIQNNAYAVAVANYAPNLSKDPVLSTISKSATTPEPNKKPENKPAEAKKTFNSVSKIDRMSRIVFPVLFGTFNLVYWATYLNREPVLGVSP
As to the kind of experiment: Displacement of [3H]Ro-151788 from human Gamma-aminobutyric acid A receptor alpha-2-beta-3-gamma-2 stably expressed in L(tk-) cells. Format: cell-based. Summed up: (§1)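 Competition binding against [3H]Ro15-1788 on cloned human α1/α2/α3/α5 β3γ2S receptors stably expressed in L(tk-) cells. Six to eight test concentrations spaced in half-log steps. Ki given as mean (SEM), n = 3-5, reported to two significant figures.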
(In a radioligand displacement assay an active substance lowers the binding of a labelled ligand.)

The nature of data set [7]: Maximum concentration at a dose of 1.5 mg/kg. As to conditions: in vivo. Also on record: dose 1.5 mg/kg. Type of data set: ADME, organism-based.
Data set [8] addresses T2, GABA-A receptor; alpha-5/beta-3/gamma-2 (Homo sapiens, UniProt P18507+P28472+P31644).
T2 sequence (P18507 whole entry): T1 sequence (P18507 whole entry)
T2 sequence (P28472 whole entry): T1 sequence (P28472 whole entry)
T2 sequence (P31644 whole entry): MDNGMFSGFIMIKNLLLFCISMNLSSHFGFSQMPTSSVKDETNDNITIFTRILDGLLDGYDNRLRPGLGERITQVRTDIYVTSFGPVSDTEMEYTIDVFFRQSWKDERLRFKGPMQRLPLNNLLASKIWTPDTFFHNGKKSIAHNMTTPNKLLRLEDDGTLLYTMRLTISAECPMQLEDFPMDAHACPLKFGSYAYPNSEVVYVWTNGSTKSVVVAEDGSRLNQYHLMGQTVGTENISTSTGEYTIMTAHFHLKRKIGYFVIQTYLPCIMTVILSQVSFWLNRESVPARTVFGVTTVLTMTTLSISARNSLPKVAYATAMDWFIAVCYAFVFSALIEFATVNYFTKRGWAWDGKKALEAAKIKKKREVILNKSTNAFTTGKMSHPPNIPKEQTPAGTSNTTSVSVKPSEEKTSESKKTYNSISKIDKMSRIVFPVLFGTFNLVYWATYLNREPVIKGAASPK
As to the kind of experiment: Inhibition of [3H]Ro-151788 binding to human GABA A receptor (alpha-5-beta-3-gamma-2) stably expressed in L(tk-) cells. Type of data set: cell-based. Summed up:
as §1

The nature of data set [9]: Maximum time at a dose of 1.5 mg/kg. The following applies: in vivo. Format: ADME, organism-based. Details: dose 1.5 mg/kg.
Data set [10] can be described thus: Maximum time at a dose of 2.0 mg/kg. As to conditions: in vivo. Details: dose 2 mg/kg. Type of data set: ADME, organism-based.
A short description of data set [11]: Clp at a dose of 2.0 mg/kg. Format: ADME, organism-based. Also on record: dose 2 mg/kg. The following applies: in vivo.
The nature of data set [12]: Vdss at a dose of 2.0 mg/kg. Format: ADME, organism-based. Also on record: dose 2 mg/kg. As to conditions: in vivo, read-out: Vdss.
Data set [13] can be described thus: Partition coefficient (logD). Type of data set: physicochemical. As to conditions: octanol/water.
Data set [14] is described as follows: Maximum concentration at a dose of 2.0 mg/kg. Details: dose 2 mg/kg. The following applies: in vivo. Type of data set: ADME, organism-based.
A short description of data set [15]: Oral bioavailability at a dose of 2.0 mg/kg. Format: ADME, organism-based. As to conditions: eutheria, in vivo.
In data set [16] the target is T2, GABA-A receptor; alpha-5/beta-3/gamma-2. In words: Displacement of [3H]Ro-151788 from human GABA-A receptor alpha-5-beta-3-gamma-2 subunits expressed in L(tk-) cells. Type of data set: cell-based. The essentials: as §1
The nature of data set [17]: half life at a dose of 2.0 mg/kg. As to conditions: in vivo. Format: ADME, organism-based. Also on record: dose 2 mg/kg.

As for `COc1ccc(-c2cc(-c3nc(C)cs3)c(=O)n(C)c2-c2ccnnc2)cc1`, the Clp in data set [1] came to 35 mL/min/kg. This compound also showed a half-life in data set [2] of 66 min. Also, the bioavailability in data set [3] was found to be 65%. Besides, the Vd in data set [4] came out at 2.5 L/kg. The same compound came in with a logD in data set [5] of 2.7. Besides, the inhibitory constant (Ki) came out at 6.6 nM in [6] and 330 nM in data set [8]. Also, the highest concentration (Cmax) in data set [7] is 170 ng/mL. For the same compound, the Tmax in [9] worked out at 30 min.
`COc1ccc(-c2cc(-c3nc(C)cs3)c(=O)n(C)c2-c2ccncc2)cc1`: the Tmax in [10] stood at 18 min. In addition, the Clp in [11] worked out at 44 mL/min/kg. Besides, in [12], the Vd amounted to 3.3 L/kg. For the same compound, the logD in [13] is 3.6. In addition, the concentration in data set [14] peaked (Cmax) at 83 ng/mL. Also, the Ki in [6] is 8.6 nM; in data set [16], 320 nM. The same compound returned a bioavailability in [15] of 25%. For the same compound, the half-life in data set [17] is 102 min.
